Results published in ChEMBL document CHEMBL2046322, “Discovery of 1,3-Diaminobenzenes as Selective Inhibitors of Platelet Activation at the PAR1 Receptor” (ACS Med Chem Lett, 2012).
pIC50: −log10 of the molar value. Values after ≈ are worked out from the molar mass of the structure shown.

Key:
[1] = target: T1, Proteinase-activated receptor 1 (Homo sapiens) (UniProt P25116); test: Inhibition of SFLLRN-NH2-stimulated PAR1-mediated platelet activation in […] assessed as surface expression of P-selectin at 10 uM after 20 mins by flow cytometry; assay type: cell-based
T1 sequence (whole entry): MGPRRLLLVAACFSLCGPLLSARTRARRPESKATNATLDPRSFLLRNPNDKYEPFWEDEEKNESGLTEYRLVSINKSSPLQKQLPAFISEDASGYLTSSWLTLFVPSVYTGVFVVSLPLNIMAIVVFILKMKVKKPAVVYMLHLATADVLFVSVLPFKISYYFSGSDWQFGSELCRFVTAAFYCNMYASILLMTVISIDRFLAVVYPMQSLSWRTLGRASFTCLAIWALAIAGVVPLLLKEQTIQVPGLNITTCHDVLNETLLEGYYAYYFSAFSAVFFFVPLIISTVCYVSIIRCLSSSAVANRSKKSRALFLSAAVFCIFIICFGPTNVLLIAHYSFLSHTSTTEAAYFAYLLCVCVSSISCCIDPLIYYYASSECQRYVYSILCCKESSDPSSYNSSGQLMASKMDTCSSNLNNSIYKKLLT

[2] = target: T2, Proteinase-activated receptor 1 (Homo sapiens, UniProt P25116); test: Inhibition of SFLLRN-NH2-stimulated PAR1-mediated platelet activation in […] assessed as surface expression of P-selectin after 20 mins by flow cytometry; set-up: species or system Plasma
T2 sequence (P25116 whole entry): T1 sequence (whole entry)

Plasma [3] = test: Metabolic stability in human plasma assessed as compound remaining at 5 uM after 5 hrs; assay type: ADME, cell-free
How it was run: (§1)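 Compound incubated in human or mouse plasma; stability reported as percent remaining after 5 h.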

Plasma [4] = test: Metabolic stability in mouse plasma assessed as compound remaining at 5 uM after 5 hrs; assay type: ADME, cell-free; how it was run: as §1
Plasma [5] = test: Plasma protein binding in human; assay type: ADME, cell-free
Plasma [6] = test: Plasma protein binding in mouse; assay type: ADME, cell-free
[7] = target: T1, Proteinase-activated receptor 1 (Homo sapiens); test: Inhibition of SFLLRN-NH2-stimulated PAR1-mediated platelet activation in platelet-rich human plasma assessed as surface expression of P-selectin at 3 uM after 20 mins by flow cytometry; conditions: Platelets, in the assay text read “gel-filtered human platelets” for “platelet-rich human plasma”
How it was run: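 Gel-filtered human platelets (0.5–1 × 10⁸/mL) exposed to antagonist at 3 μM, then challenged with 5 μM SFLLRN for 10 min. Platelets stained with PE-conjugated AC1.2 anti-P-selectin antibody for 20 min at 37 °C, diluted in PBS and measured immediately by flow cytometry.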

[8] = Solubility of the compound in phosphate buffered saline; assay type: physicochemical; conditions: buffer

SMILES	inhibition [1] [%]	pIC50 [2]	also measured
CCCC(=O)Nc1cccc(NC(=O)c2cccc(S(C)(=O)=O)c2)c1	25		
CCCC(=O)Nc1cccc(NC(=O)c2cccc(NC(C)=O)c2)c1	55		
CCCC(=O)Nc1cccc(NC(=O)c2cccc(C)c2)c1	88		
CCOC(=O)Nc1cccc(NC(=O)c2ccccc2Br)c1	98	5.58	Stability (Plasma [3]): 85%; Stability (Plasma [4]): 56%; PPB (Plasma [5]): 95%; PPB (Plasma [6]): 87%
O=C(Nc1cccc(N2CCCS2(=O)=O)c1)c1ccccc1Br	8		Stability (Plasma [3]): > 99%; Stability (Plasma [4]): 98%; PPB (Plasma [6]): 76%
CCCCC(=O)Nc1cccc(NC(=O)c2ccccc2Br)c1	< 1		
CCCC(=O)Nc1ccc(NC(=O)c2ccccc2Br)cc1	1		
CCCC(=O)Nc1cccc(NC(=O)c2cc(Cl)ccc2Br)c1	68	6.42	
CCCC(=O)Nc1cccc(NC(=O)c2ccccc2S(C)(=O)=O)c1	21		
CCCC(=O)Nc1cccc(NC(=O)c2cccc(-c3ccccc3)c2)c1	98	5.66	
CCCC(=O)Nc1cccc(NC(=O)c2ccc(OC)cc2)c1	15		
CCCC(=O)Nc1cccc(NC(=O)c2ccc(C)cc2)c1	25		
CCCC(=O)Nc1ccnc(NC(=O)c2ccccc2Br)c1	< 1		
CCC(C)(C)C(=O)Nc1cccc(NC(=O)c2ccccc2Br)c1	21		Stability (Plasma [3]): > 99%; Stability (Plasma [4]): > 99%; PPB (Plasma [5]): 95%
CCC(=O)Nc1cccc(NC(=O)c2ccccc2C)c1C	5		
CCCC(=O)Nc1cccc(NC(=O)c2cnc3ccccc3c2)c1	10		
CCCC(=O)Nc1cccc(NC(=O)c2cc(C)ccc2Br)c1	> 99	6.32	
CCCC(=O)Nc1cccc(NC(=O)c2ccccc2F)c1	99	6.01	
CCCNC(=O)c1coc(NC(=O)c2ccccc2Br)n1	< 1		
CCCC(=O)Nc1cccc(NC(=O)c2cccc([N+](=O)[O-])c2)c1	55		
CCCC(=O)Nc1ccc2nc(-c3ccccc3Br)[nH]c2c1	39		
CCCC(=O)Nc1cccc(NC(=O)c2ccccc2C)c1	98	6.11	
O=C(Nc1cccc(NC(=O)C2CCCC2)c1)c1ccccc1Br	91	6.28	Stability (Plasma [4]): 26%

SMILES	inhibition [1] [%]	pIC50 [2]	also measured
CCCC(=O)Nc1cccc(NC(=O)c2ccco2)c1	30		
CCCC(=O)Nc1cccc(C(=O)Nc2ccccc2Cl)c1	67		
O=C(Nc1cc(NC(=O)C2CCCC2)ccn1)c1ccccc1Br	< 1		
CCCC(=O)Nc1cccc(NC(=O)c2ccccc2-c2ccccc2)c1	< 1		
CCCC(=O)Nc1cccc(NC(=O)c2ccccc2C(=O)N(C)C)c1	48		
CCC(=O)Nc1cccc(NC(=O)c2ccccc2Br)c1		5.77	inhibition [7]: 95%
CCCC(=O)Nc1cccc(NC(=O)c2cccnc2)c1	< 1		
CCCNC(=O)c1cccc(NC(=O)c2ccccc2Cl)c1	99	5.74	
CCCC(=O)Nc1cccc(NC(=O)c2cccc(C#N)c2)c1	70		
CCCC(=O)Nc1cccc(NC(=O)c2ccc(S(C)(=O)=O)cc2)c1	10		
CCCC(=O)Nc1cccc(NC(=O)c2ccccc2OC(F)(F)F)c1	> 99	6.15	
CCCC(=O)Nc1cccc(NC(=O)c2c(Cl)cccc2Br)c1	> 99	5.64	
CC(C)CNC(=O)c1coc(NC(=O)c2ccccc2Br)n1	< 1		
CCS(=O)(=O)Nc1cccc(NC(=O)c2ccccc2Br)c1	27		Stability (Plasma [3]): 99%; Stability (Plasma [4]): > 99%; PPB (Plasma [5]): 93%; PPB (Plasma [6]): 69%
CCCC(=O)Nc1cccc(NC(=O)c2ccccc2OC)c1	50		
Cc1ccccc1C(=O)Nc1cccc(NC(=O)CC(C)C)c1	> 99	5.95	Stability (Plasma [3]): > 99%; Stability (Plasma [4]): 69%; PPB (Plasma [5]): 96%; PPB (Plasma [6]): 83%
CCCCS(=O)(=O)Nc1cccc(NC(=O)c2ccccc2Br)c1	31		Stability (Plasma [3]): 97%; Stability (Plasma [4]): > 99%
CCS(=O)(=O)N1CCCc2ccc(NC(=O)c3ccccc3Br)cc21	26		Stability (Plasma [3]): > 99%; Stability (Plasma [4]): 97%; PPB (Plasma [5]): 98%; PPB (Plasma [6]): 96%
CN(C(=O)c1ccccc1Br)c1cccc(NC(=O)C2CCCC2)c1	< 1		Stability (Plasma [3]): 64%; Stability (Plasma [4]): 40%; PPB (Plasma [5]): 95%; PPB (Plasma [6]): 90%
CCCC(=O)Nc1cccc(NC(=O)c2ccc(F)cc2)c1	85		
CCCC(=O)Nc1ccc(Cl)c(NC(=O)c2ccccc2Br)c1	35		
CC(=O)N1CCCc2ccc(NC(=O)c3ccccc3Br)cc21	10		Stability (Plasma [3]): 92%; Stability (Plasma [4]): 71%; PPB (Plasma [6]): 89%
CCCC(=O)Nc1cccc(NC(=O)c2ccc(Cl)cc2)c1	80		

SMILES	inhibition [1] [%]	pIC50 [2]	also measured
O=C(Nc1ccnc(NC(=O)c2ccccc2Br)c1)c1ccccc1	11		
CCCC(=O)Nc1cccc(NC(=O)c2cccc(Cl)c2)c1			inhibition [7]: 80%
CCCCNc1cccc(NC(=O)c2ccccc2Br)c1	> 99	6.47	Stability (Plasma [3]): 99%; Stability (Plasma [4]): 97%; PPB (Plasma [5]): 97%; PPB (Plasma [6]): 96%
CCCC(=O)Nc1cccc(NC(=O)c2ccccc2CC)c1	> 99	6.28	
CC(C)C(=O)Nc1cccc(NC(=O)c2ccccc2Br)c1	88	5.85	Stability (Plasma [4]): 83%
O=C(Nc1cccc(NC(=O)c2ccccc2Br)c1)c1ccccc1	67		
CCCC(=O)Nc1cccc(N(C)C(=O)c2ccccc2Br)c1	< 1		Stability (Plasma [3]): 19%; Stability (Plasma [4]): < 1%; PPB (Plasma [5]): 89%
CCCC(=O)Nc1cccc(NC(=O)c2ccc(C(F)(F)F)cc2)c1	30		
CCCC(=O)Nc1cccc(NC(=O)c2ccccc2Cl)c1	> 99	5.96	
O=C(Nc1cccc(N2CCCCC2=O)c1)c1ccccc1Br	9		Stability (Plasma [3]): 94%; Stability (Plasma [4]): 82%; PPB (Plasma [5]): 82%; PPB (Plasma [6]): 72%
CCCC(=O)Nc1cccc(NC(=O)c2cccc(Oc3ccccc3)c2)c1			inhibition [7]: 65%
CCCC(=O)Nc1cccc(NC(=O)c2cc(F)ccc2Br)c1	> 99	6.22	
CCCC(=O)Nc1cccc(NC(=O)c2ccccc2C(F)(F)F)c1	99	5.89	
CC(C)CC(=O)Nc1cccc(NC(=O)c2ccccc2Br)c1	> 99	6.54	solubility [8]: 20 µM (≈ 7.51 µg/mL); Stability (Plasma [3]): 90%; Stability (Plasma [4]): 65%; PPB (Plasma [5]): 93%; PPB (Plasma [6]): 87%
CCCC(=O)Nc1cccc(NC(=O)c2ccccc2)c1	64		
CCCC(=O)N(C)c1cccc(NC(=O)c2ccccc2Br)c1	8		Stability (Plasma [3]): 90%; Stability (Plasma [4]): 85%; PPB (Plasma [5]): 98%; PPB (Plasma [6]): 85%
Cc1ccccc1C(=O)Nc1cccc(NC(=O)Cc2ccc(Cl)cc2)c1	40		
CCCC(=O)Nc1cccc(NC(=O)c2ccc(F)cc2Br)c1	> 99	6.41	
CCCC(=O)Nc1cccc(NC(=O)c2c(C)cccc2C)c1	98	5.52	
CCCC(=O)Nc1cccc(NC(=O)c2cccc(Cl)c2Cl)c1	99	5.51	
CCCC(=O)Nc1cccc(NCc2ccccc2Br)c1	60		Stability (Plasma [3]): 73%; Stability (Plasma [4]): 1%
CC(=O)Nc1cccc(NC(=O)c2ccccc2Cl)c1	35		
